High-throughput results (PubChem BioAssay)
Rows were chosen to be rich in hits. Some 1.9% of all compounds tested hit in one or more screens of this group.
CHRM4 antagonist: antagonists of human muscarinic M4 receptor (CHRM4). AID 624125. inhibition, % at 3 µM. CHO-hM4 cells, ACh EC80, Fluo-8 calcium fluorescence. actives 0.73% (n = 360,000);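 active means inhibition above its plate's cutoff, the mean inhibition of sample wells plus 3 SD, cut at about 27% in these data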
Target sequence (P08173 whole entry, looked up): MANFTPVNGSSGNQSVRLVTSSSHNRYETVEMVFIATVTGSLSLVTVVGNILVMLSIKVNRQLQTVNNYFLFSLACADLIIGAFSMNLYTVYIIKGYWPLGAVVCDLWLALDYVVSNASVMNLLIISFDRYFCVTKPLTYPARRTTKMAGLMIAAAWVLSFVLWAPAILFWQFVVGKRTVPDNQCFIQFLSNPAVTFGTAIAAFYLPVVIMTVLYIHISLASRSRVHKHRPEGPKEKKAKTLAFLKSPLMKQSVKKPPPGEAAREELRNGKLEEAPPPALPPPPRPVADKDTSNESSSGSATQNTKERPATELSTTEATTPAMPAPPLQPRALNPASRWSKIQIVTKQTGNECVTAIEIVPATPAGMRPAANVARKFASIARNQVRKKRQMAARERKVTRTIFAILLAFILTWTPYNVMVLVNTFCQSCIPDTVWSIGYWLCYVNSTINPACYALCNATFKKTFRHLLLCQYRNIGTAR
M4 ag: CHRM4 agonism in calcium assay. CHO-K1 hM4/Gqi5, Fluo-8 calcium fluorescence; vehicle 0%, full acetylcholine response 100%. activation, % at 3 µM. actives 0.14% (n = 360,000). AID 624127;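 active means activation above the run mean over all test wells plus 3 SD, cut at about 32% in these data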;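 further: peak over basal fluorescence ratio per well then scaled between controls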
CHRM5 PAM: CHRM5 positive allosteric modulation; P08912; CHO-K1 hM5, Fluo-8 calcium, ACh EC20 PAM; 0% = ACh EC20, 100% = ACh EC100; activation, % at 3 µM; actives 0.3% (n = 360,000);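 active means activation above the run cutoff, the mean activation of all test compounds plus 3 SD, cut at about 18% in these data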
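System: CHO-K1 cell line with stable human muscarinic M5 receptor expression | Also added: EC20 acetylcholine as agonist stimulus | Compound: One concentration, 3 µM final (nominal) | Timing: Fluo-8 loading 80 min at 37 °C plus 30 min room temperature | Measured by: Fluo-8 calcium dye fluorescence, kinetic read | Read-out basis: % activation, ACh-normalized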
CHRM5 agonist: CHRM5 agonism in calcium assay. CHO-K1 hM5 cells, Fluo-8 calcium fluorescence; 0% DMSO wells, 100% maximal acetylcholine response. P08912. activation, % at 3 µM. actives 0.19% (n = 360,000);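 active means activation above the run's mean over test compounds plus 3 SD, cut at about 23% in these data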;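 further: signal is peak over basal fluorescence ratio across the kinetic read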
M5 antag: antagonists of human muscarinic M5 receptor (CHRM5); inhibition, % at 3 µM; AID 624040; P08912; actives 0.59% (n = 360,000); CHO-hM5 cells, Fluo-8 calcium fluorescence, ACh EC80;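 active means inhibition above a per-plate cutoff, the mean of that plate's test compounds plus 3 SD, cut at about 27% in these data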
CHRM4 PAM: potentiates acetylcholine response at human M4 receptor; actives 0.4% (n = 360,000); activation, % at 3 µM; CHO-K1 hM4/Gqi5, Fluo-8 calcium fluorescence, ACh EC20; 0% = ACh EC20, 100% = maximal ACh;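 active means activation above its plate's cutoff, the mean activation of sample wells plus 3 SD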
A number is an active result; ! = a repeat was not active.

Screening O=C1N=C(N2CCN(c3ccccc3)CC2)S/C1=C/c1cccs1 returned CHRM4 antagonist inactive, M4 ag inactive, CHRM5 PAM inactive, CHRM5 agonist inactive, M5 antag 27.4 and CHRM4 PAM inactive.
CCOC(=O)c1sc(NC(=O)CSc2n[nH]c(-c3ccccc3)n2)c(C#N)c1C was read as CHRM4 antagonist inactive, M4 ag inactive, CHRM5 PAM inactive, CHRM5 agonist inactive, M5 antag 33.5 and CHRM4 PAM inactive.
For CCCCn1cc(C(=O)c2cc(Br)ccc2O)cc(C#N)c1=O the results were CHRM4 antagonist inactive, M4 ag inactive, CHRM5 PAM inactive, CHRM5 agonist inactive, M5 antag 29 and CHRM4 PAM inactive.
Screening O=C(CCN1N=C(c2ccccc2)CCC1=O)NCC1COc2ccccc2O1 (stereo not drawn) returned CHRM4 antagonist inactive, M4 ag inactive, CHRM5 PAM inactive, CHRM5 agonist inactive, M5 antag inactive and CHRM4 PAM inactive.
O=C(Nc1ccc2c(c1)OCCO2)Nc1ccc2c(c1)OCO2 was read as CHRM4 antagonist inactive, M4 ag inactive, CHRM5 PAM inactive, CHRM5 agonist inactive, M5 antag inactive and CHRM4 PAM inactive.
`COc1ccc2[nH]c3c(NCCC4=CCCCC4)ncnc3c2c1` gave CHRM4 antagonist inactive, M4 ag inactive, CHRM5 PAM inactive, CHRM5 agonist inactive, M5 antag 32 and CHRM4 PAM inactive.
CCOC(=O)c1c(NC(=O)COC)sc(C)c1C was read as CHRM4 antagonist inactive, M4 ag inactive, CHRM5 PAM inactive, CHRM5 agonist inactive, M5 antag inactive and CHRM4 PAM inactive.
CN1CCC2(CC1)N=C(c1ccc(F)cc1)C(=S)N2C(=O)c1ccc(C(C)(C)C)cc1 was read as CHRM4 antagonist inactive, M4 ag inactive, CHRM5 PAM inactive, CHRM5 agonist inactive, M5 antag 33 and CHRM4 PAM inactive.
`COC(=O)/C=C1\S/C(=N/NC(=O)c2ccc(OC)cc2)NC1=O` gave CHRM4 antagonist inactive, M4 ag inactive, CHRM5 PAM inactive, CHRM5 agonist inactive, M5 antag 30 and CHRM4 PAM inactive.
Screening CCCSc1ccc(-c2nn(-c3ccccc3)cc2/C=C(/C#N)C(=O)N2CCOCC2)cc1 returned CHRM4 antagonist inactive, M4 ag inactive, CHRM5 PAM 44, CHRM5 agonist inactive, M5 antag inactive and CHRM4 PAM inactive.
Cc1ccc(S(=O)(=O)C[C@@H]2OC[C@H](C)N2S(=O)(=O)c2ccc(C)cc2)cc1 was read as CHRM4 antagonist inactive, M4 ag inactive, CHRM5 PAM inactive, CHRM5 agonist inactive, M5 antag inactive and CHRM4 PAM inactive.
Screening COc1cccc(C2C(C(=O)c3cccs3)=C(O)C(=O)N2c2cc(C)on2)c1 (stereo not drawn) returned CHRM4 antagonist inactive, M4 ag inactive, CHRM5 PAM 26, CHRM5 agonist inactive, M5 antag inactive and CHRM4 PAM inactive.
`CCCOC(=O)C1[C@H]2C(=O)N(C(C)c3ccc(OC)cc3)C[C@]23C=C[C@H]1O3` (stereo partly drawn) gave CHRM4 antagonist inactive, M4 ag inactive, CHRM5 PAM inactive, CHRM5 agonist inactive, M5 antag inactive and CHRM4 PAM inactive.
Screening COCC(C)NS(=O)(=O)c1ccc(NC(=O)c2ccccn2)cc1 (stereo not drawn) returned CHRM4 antagonist inactive, M4 ag inactive, CHRM5 PAM inactive, CHRM5 agonist inactive, M5 antag 30 and CHRM4 PAM inactive.
Screening COc1cccc(CNC(=O)[C@@H]2CCCN2C(=O)[C@@H]2CCCN2C(=O)OC(C)(C)C)c1 returned CHRM4 antagonist inactive, M4 ag inactive, CHRM5 PAM inactive, CHRM5 agonist inactive, M5 antag inactive and CHRM4 PAM inactive.
Screening CC(C)c1ccc(NC2CCCN(C(=O)c3n[nH]c4c3CCC4)C2)cc1 (stereo not drawn) returned CHRM4 antagonist inactive, M4 ag inactive, CHRM5 PAM inactive, CHRM5 agonist inactive, M5 antag inactive and CHRM4 PAM inactive.
Screening CC(C)C[C@H](NC(=O)OC(C)(C)C)C(=O)N1CCC(C(=O)N[C@@H](Cc2c[nH]c3ccccc23)C(=O)O)CC1 returned CHRM4 antagonist inactive, M4 ag inactive, CHRM5 PAM inactive, CHRM5 agonist inactive, M5 antag inactive and CHRM4 PAM inactive.
Screening COc1ccccc1-c1c(C(F)(F)F)oc2cc(OC(=O)c3ccc([N+](=O)[O-])cc3)ccc2c1=O returned CHRM4 antagonist inactive, M4 ag inactive, CHRM5 PAM inactive, CHRM5 agonist inactive, M5 antag inactive and CHRM4 PAM 21.
CCN(CC)c1ccc(C2C(C(=O)OCCOC(C)C)=C(C)NC3=C2C(=O)CCC3)cc1 (stereo not drawn) was read as CHRM4 antagonist 33.2, M4 ag inactive, CHRM5 PAM inactive, CHRM5 agonist inactive, M5 antag inactive and CHRM4 PAM inactive.
`CCC(C(=O)NCc1cccs1)n1nc(C)n2c(cc3occc32)c1=O` (stereo not drawn) gave CHRM4 antagonist inactive, M4 ag inactive, CHRM5 PAM 26, CHRM5 agonist inactive, M5 antag inactive and CHRM4 PAM inactive.
CCn1nc(C(=O)O)c(=O)c2cc3c(cc21)OCO3 was read as CHRM4 antagonist 34.3, M4 ag inactive, CHRM5 PAM inactive, CHRM5 agonist inactive, M5 antag inactive and CHRM4 PAM inactive.
Screening Cc1cc(NCCCCCCCNc2cc(C)nc3cc([N+](=O)[O-])ccc23)c2ccc([N+](=O)[O-])cc2n1 returned CHRM4 antagonist 43, M4 ag inactive, CHRM5 PAM inactive, CHRM5 agonist inactive, M5 antag inactive and CHRM4 PAM inactive.
CCOC(=O)[C@H]1[C@H]2COc3ccc(Cl)cc3[C@@H]2N2C(=O)c3cc(F)c(F)cc3NC(=O)[C@@]12C was read as CHRM4 antagonist inactive, M4 ag inactive, CHRM5 PAM inactive, CHRM5 agonist inactive, M5 antag inactive and CHRM4 PAM inactive.
O=C(c1ccccc1)c1ccc(C(=O)N2CCCC(C(F)(F)F)C2)cc1 (stereo not drawn) was read as CHRM4 antagonist inactive, M4 ag inactive, CHRM5 PAM inactive, CHRM5 agonist inactive, M5 antag inactive and CHRM4 PAM inactive.
CCCCOc1ccc(C(=O)Nc2cccc(C)n2)cc1 was read as CHRM4 antagonist 94, M4 ag inactive, CHRM5 PAM inactive, CHRM5 agonist inactive, M5 antag inactive and CHRM4 PAM inactive.
CC(O)(Cc1ccccn1)Cc1ccccn1 was read as CHRM4 antagonist inactive, M4 ag inactive, CHRM5 PAM inactive, CHRM5 agonist inactive, M5 antag inactive and CHRM4 PAM inactive.
For Cc1ccc(SCC(=O)OCC(=O)N(C)CC(=O)Nc2ccc(F)cc2)cc1C the results were CHRM4 antagonist inactive, M4 ag 52.0, CHRM5 PAM inactive, CHRM5 agonist 49.9, M5 antag inactive and CHRM4 PAM inactive.
CCSc1nnc(NC(=O)CSc2nncc(=O)n2N)s1 was read as CHRM4 antagonist inactive, M4 ag inactive, CHRM5 PAM inactive, CHRM5 agonist inactive, M5 antag inactive and CHRM4 PAM inactive.
